Laboratory results as given in ChEMBL document CHEMBL1155549, “Sialic acid-mimic peptides as hemagglutinin inhibitors for anti-influenza therapy” (J Med Chem, 2010).
Active and inactive are the calls of the source. The calls are words filed in the database; no cut-off is given here. Where a SMILES comes first, the peptide text is derived from it. The star is where a group is joined. Biotin = O=C1N[C@H]2[C@H](CS[C@H]2CCCCC(=O)*)N1

How the values were obtained:
[1] = system: Influenza A virus (A/Wuhan/359/1995(H3N2)); assay: Binding affinity to Influenza A virus (A/Wuhan/359/1995 (H3N2)) hemagglutininin by scintillation proximity assay
[2] = system: Influenza A virus (A/New Caledonia/20/1999(H1N1)); assay: (§1) Binding affinity to Influenza A virus (A/New Caledonia/20/1999 (H1N1)) hemagglutininin by avidin-biotin peroxidase complex method
Method in brief: (§2)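 HA was coated at 70 μg/mL overnight at 4 °C and blocked with 1% BSA/PBS. C-terminally biotinylated peptides (5-400 μM) were added for 2 h. After PBS washes, peroxidase-streptavidin was added for 1 h, and o-phenylenediamine colour was read as ΔA at 492 nm, in triplicate. Kd came from a Scatchard plot over 20-200 μM peptide.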

[3] = system: Influenza A virus (A/Wyoming/03/2003(H3N2)); assay: (§3) Binding affinity to Influenza A virus (A/Wyoming/03/2003 (H3N2)) hemagglutininin by avidin-biotin peroxidase complex method; method in brief: as §2
[4] = as §1; method in brief: as §2
[5] = as §3; method in brief: as §2

Molecule	Activity [1]	Activity [2]	Activity [3]	Kd [4] [µM]	Kd [5] [µM]
CSCC[C@H](NC(=O)[C@@H](NC(=O)[C@@H]1CCCN1C(=O)[C@H](CO)NC(=O)[C@H](CC(C)C)NC(=O)[C@H](CCCNC(=N)N)NC(=O)[C@@H](C)N)[C@@H](C)O)C(=O)N[C@H](C(=O)N[C@@H](Cc1cnc[nH]1)C(=O)N1CCC[C@H]1C(=O)N[C@@H](CC(N)=O)C(=O)NCC(=O)N[C@@H](C)C(=O)N[C@@H](CCC(N)=O)C(=O)N1CCC[C@H]1C(=O)O)C(C)C	Active	–	–	–	–
CSCC[C@H](NC(=O)[C@@H](NC(=O)[C@H](CCCNC(=N)N)NC(=O)[C@@H]1CCCN1C(=O)[C@H](CC(C)C)NC(=O)[C@H](C)NC(=O)[C@H](C)N)[C@H](C)O)C(=O)N[C@H](C(=O)N[C@@H](Cc1cnc[nH]1)C(=O)N1CCC[C@H]1C(=O)N[C@@H](CCCCN)C(=O)N1CCC[C@H]1C(=O)N[C@@H](C)C(=O)N[C@@H](CCC(N)=O)C(=O)N1CCC[C@H]1C(=O)N[C@@H](CCCCNC(=O)CCCC[C@@H]1SC[C@@H]2NC(=O)N[C@@H]21)C(N)=O)C(C)C	–	inactive	inactive	–	–
CSCC[C@H](NC(=O)[C@@H](NC(=O)[C@H](CCCNC(=N)N)NC(=O)[C@@H]1CCCN1C(=O)[C@H](C)NC(=O)[C@H](CCCNC(=N)N)NC(=O)[C@H](C)N)[C@@H](C)O)C(=O)N[C@H](C(=O)N[C@@H](Cc1cnc[nH]1)C(=O)N1CCC[C@H]1C(=O)N[C@@H](CCCCN)C(=O)N1CCC[C@H]1C(=O)N[C@@H](C)C(=O)N[C@@H](CCC(N)=O)C(=O)N1CCC[C@H]1C(=O)N[C@@H](CCCCNC(=O)CCCC[C@@H]1SC[C@@H]2NC(=O)N[C@@H]21)C(N)=O)C(C)C (H-ARAPRTMVHPKPAQPK(Biotin)-NH2)	–	inactive	inactive	–	–
CC(C)C[C@H](NC(=O)[C@H](CCCNC(=N)N)NC(=O)[C@H](C)N)C(=O)N1CCC[C@H]1C(=O)N[C@@H](CCCNC(=N)N)C(=O)N[C@H](C(=O)N[C@@H](C)C(=O)N[C@H](C(=O)N[C@@H](Cc1cnc[nH]1)C(=O)N1CCC[C@H]1C(=O)N[C@@H](CCCCN)C(=O)N1CCC[C@H]1C(=O)N[C@@H](C)C(=O)N[C@@H](CCC(N)=O)C(=O)N1CCC[C@H]1C(=O)N[C@@H](CCCCNC(=O)CCCC[C@@H]1SC[C@@H]2NC(=O)N[C@@H]21)C(N)=O)C(C)C)[C@@H](C)O (H-ARLPRTAVHPKPAQPK(Biotin)-NH2)	–	inactive	inactive	–	–
CSCC[C@H](NC(=O)[C@@H](NC(=O)[C@H](CCCNC(=N)N)NC(=O)[C@@H]1CCCN1C(=O)[C@H](CC(C)C)NC(=O)[C@H](CCCNC(=N)N)NC(=O)[C@H](C)N)[C@@H](C)O)C(=O)N[C@H](C(=O)N[C@@H](Cc1cnc[nH]1)C(=O)N1CCC[C@H]1C(=O)N[C@@H](C)C(=O)N1CCC[C@H]1C(=O)N[C@@H](C)C(=O)N[C@@H](CCC(N)=O)C(=O)N1CCC[C@H]1C(=O)N[C@@H](CCCCNC(=O)CCCC[C@@H]1SC[C@@H]2NC(=O)N[C@@H]21)C(N)=O)C(C)C (H-ARLPRTMVHPAPAQPK(Biotin)-NH2)	–	inactive	inactive	–	–
H-ARLPRTMVHPKPAQP-NH2	Dose-dependent effect	–	–	31	22
